Ends that are not written are not given here.
Tests used:
FeoB = format: binding, P. aeruginosa PAO1; settings: overnight 4°C, 0.15 M NaCl; eluted with 0.5 and 1 M KCl, not 0.3 M KCl; n = 3 experiments
Summary of the method: (§1)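 Cys-extended test peptide (2 mg) was coupled to SulfoLink resin in 50 mM Tris pH 8.5, 5 mM EDTA, 3 h room temperature. His-tagged transporter was Ni-Sepharose purified (4 h, 4°C; imidazole elution) and applied to the column; the flowthrough was collected. Columns were washed with 10 mM HEPES, 0.05% dodecyl-maltoside, 0.15 M KCl, then step-eluted with 0.3, 0.5, 1.0 M KCl. Unboiled fractions went to 4–20% SDS-PAGE and anti-His (1 µg/ml, overnight 4°C) western with IRDye secondary.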

PotH = biological target: T1, PotH (Escherichia coli, UniProt P31135); format: binding, E. coli; settings: overnight 4°C, 0.15 M NaCl; eluted with 0.5 and 1 M KCl, not 0.3 M KCl; n = 3 experiments
T1 sequence (P31135 1-317): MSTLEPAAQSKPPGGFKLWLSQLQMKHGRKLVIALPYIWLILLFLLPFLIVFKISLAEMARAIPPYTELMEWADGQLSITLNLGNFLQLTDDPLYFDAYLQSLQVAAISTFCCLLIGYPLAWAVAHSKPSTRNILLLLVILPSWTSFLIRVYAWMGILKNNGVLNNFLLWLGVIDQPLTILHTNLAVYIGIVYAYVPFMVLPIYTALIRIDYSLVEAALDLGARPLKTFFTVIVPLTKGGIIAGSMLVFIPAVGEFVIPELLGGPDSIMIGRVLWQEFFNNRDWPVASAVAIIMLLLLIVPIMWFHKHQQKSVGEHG
Summary of the method: as §1

thrombin = thrombin (Homo sapiens, UniProt P00734); assay: N-104 affinity column screen of human tears, thrombin western blot; format: binding; settings: pooled human basal tears, 5 hours 4°C, KCl elution, anti-thrombin western blot
Summary of the method: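 Basal tears were collected 5 min on Schirmer strips after 0.5% proparacaine, eluted at 4°C in phosphate-buffered saline and pooled (170 µl). The pool was diluted fivefold with protease inhibitors, agarose-precleared, and split by protein between test-peptide and control-peptide columns for 5 h at 4°C. Elution was 0.3/0.5/1.0 M KCl; the 0.5 M eluate went to MS (human UniProt search). Unboiled fractions: 4–20% SDS-PAGE, polyclonal anti-thrombin 1 µg/ml overnight 4°C, LI-COR detection.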

P. aeruginosa PA14 [1] = format: cell-based, Pseudomonas aeruginosa; settings: for minimum inhibitory concentration (MIC): PA14, CFU assay
P. aeruginosa PA14 [2] = assay: Polyamine toxicity for PA14; format: cell-based, Pseudomonas aeruginosa; settings: 10^6 cfu/ml PA14, 30 mOsm/l, alamarBlue; n = 3 experiments
[3] = system: PA14 pathogenesis in C. elegans N2; assay: C. elegans - PA14 liquid infection; format: in vivo, Caenorhabditis elegans; settings: SYTOX Orange uptake of dead worms
Summary of the method: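 Young adult worms (raised from L1 on NGM with E. coli OP50 at room temperature, washed off in M9, pelleted 1200×g 2 min) were placed ~50 per well in 150 µl 90% M9/10% LB. They were incubated aerobically with an equal volume of PA14, feoB/potH/yaiW transposon mutants, or OP50, diluted to 10^7 cfu/ml and pre-treated with 50 µM test peptide for 5 h at 35°C. After 3 days, equal volume 6 µM SYTOX Orange was added; imaged next day, transmitted and 535/610 nm fluorescence.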

P. aeruginosa PA14 [4] = assay: N-104 resistance assay over 30 generations; format: cell-based, Pseudomonas aeruginosa; settings: through 30 generations, sub-MIC and MIC exposure; n = 2 experiments
[5] = system: PA14 feoB, potH and yaiW transposon mutants; assay: CFU killing assay of PA14 transposon mutants; format: cell-based, Pseudomonas aeruginosa; settings: 10^6 cfu/ml, 30 mOsm/l; n = 3 experiments
Summary of the method: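 Suspensions were exposed to test peptide or left untreated ~8 h at 35°C. 2 µl were spotted on LB agar, with or without selective antibiotic, incubated overnight at 37°C and imaged; n = 3 experiments.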

[6] = system: ^14C-spermidine uptake by PA14; assay: Polyamine transport assay; format: cell-based, Pseudomonas aeruginosa; settings: 10 and 25 µM, 45 min 35°C pretreatment, n = 3 experiments
Summary of the method: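 PA14 (0.8×10^8 cfu in 100 µl dilute phosphate saline) was pre-incubated 45 min at 35°C with or without 10 or 25 µM test peptide. Cells were then given 1 µl of 10 mM [1,4-14C]spermidine stock (0.1 mCi/ml) for 15 min at 35°C. Pellets were washed four times with phosphate-buffered saline and counted by liquid scintillation, last wash also counted. Molecules per cell were estimated from a spermidine standard curve.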

[7] = Solubility of synthetic loop peptides in solvents; format: physicochemical; settings: lyophilized synthetic peptide, acetylated and amidated
Summary of the method: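 Synthetic outer-loop peptides were N-acetylated and C-amidated, ≥95% HPLC purity, and stored lyophilized at −80°C. Each was […] as required before competition binding at 0–250 µM.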

EDASSDSTGADPAQEAGTSKPNEE-NH2 [C-95]
binding of His tagged FeoB to column immobilized peptide (FeoB): Neither bound | binding of His tagged PotH to column immobilized peptide (PotH): Neither bound | capture of thrombin from human tears by column immobilized peptide (thrombin): None bound

Ac-AQKLLKKFSLSKPWA [N-104:L115S]
minimum inhibitory concentration (MIC) (P. aeruginosa PA14 [1]): 2 µM

NCCCCNCCCN [spermidine]
effect of exogenous polyamine on N-104 bactericidal activity (P. aeruginosa PA14 [1]; PA14, 5 µM N-104 plus polyamine at or below 100 µM, n = 3 experiments): inhibited N-104 bactericidal activity in a concentration-dependent manner | concentrations toxic for PA14 (P. aeruginosa PA14 [2]): greater than 100 µM

Ac-AQKLLKKFSLLKPWA [N-104]
dependence of PA14 killing efficacy on osmolarity (P. aeruginosa PA14 [1]; two osmolalities (30 and 300 mOsm/l)): efficacy diminishes as osmolarity increases | effect of peptide alone on C. elegans [3]: no apparent effect | development of resistance of PA14 (P. aeruginosa PA14 [4]): No stable resistance | killing of PA14 transposon mutant lacking YaiW [5]: partially resistant | binding of His tagged FeoB to column immobilized peptide (FeoB): high affinity ligation | binding of His tagged PotH to column immobilized peptide (PotH): high affinity ligation | capture of thrombin from human tears by column immobilized peptide (thrombin): binds

Ac-AKAGKGMHGGVPGG-NH2 [N-80/C-25]
effect on ^14C-spermidine uptake [6]: almost similar inhibitory effect

Ac-GAFFGQGGA-NH2 [FeoB outer loop 3 synthetic peptide]
solubility in water and organic solvents [7]: not water, DMSO, methanol, isopropanol nor acetonitrile soluble | solvent in which the peptide dissolved [7]: ammonia water and acetic acid

Ac-INIGGALQP-NH2 [FeoB outer loop 1 synthetic peptide]
solubility in water and organic solvents [7]: not water, DMSO, methanol, isopropanol nor acetonitrile soluble | solvent in which the peptide dissolved [7]: formic or acetic acid

Ac-AQKLLKKFSSLKPWA [N-104:L114S]
minimum inhibitory concentration (MIC) (P. aeruginosa PA14 [1]): 2 µM
